# The sample as a whole holds a higher share of hits than the screen did.
# HCT116 PTEN-null: suppresses growth of cells with PTEN deletion. HCT116 PTEN-null viability, CellTiter-Glo, 60 h; hits give low values. viability, % at 10 µM. 140,000 compounds, 1.2% hits. AID 827;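 active means viability at or below a set limit, 4 SD under the median of all tested compounds, cut at about 3.7% in these data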;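 further: PTEN knockout HCT116 line with beta catenin targeted HCT116 as companion control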
# H69AR growth 86K: blocks growth of human H69AR lung tumor cells. H69AR lung tumor viability, ATP luminescence, 72 h; hits give low values. viability, % at 10 µM. 85,000 compounds, 6% hits;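 active means viability at or below 40%; inactive means viability above 40%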;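 further: multidrug resistant small cell line overexpressing MRP-1 efflux transporter; 100% = mean luminescence of untreated control wells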
# HUVEC inhibit: blocks proliferation of human endothelial cells | HUVEC proliferation, CellTiter-Glo luminescence, 72 h; hits give low values | viability, % at 10 µM (by protocol) | 86,000 compounds, 1.1% hits | AID 648;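 active means viability at or below 30%; inactive means viability above 30%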;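 further: 100% = median luminescence of DMSO-only cell control wells on each plate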
# bCat KO growth: beta-catenin-lacking colon tumor cell growth suppression. 140,000 compounds, 1.5% hits. viability, % at 10 µM. HCT116 beta-catenin knockout viability, CellTiter-Glo, 60 h; hits give low values. AID 818;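 active means viability at or under a set limit, the compound median less 4 SD, cut at about 6% in these data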;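 further: 0% = Hyamine 1622 control at 20 µM and 100% = untreated cell control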
# Lung fibro prol: blocks proliferation of human lung fibroblasts | LL 47 human lung fibroblast viability, ATP luminescence; hits give low values | viability, % at 10 µM | AID 719 | 85,000 compounds, 1.1% hits;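 active means viability at or below 50% in the single dose screen; inactive means viability above 50%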;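 further: compound exposure lasted 72 h before the ATP readout; 100% = median luminescence of untreated cell-only wells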
#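 Test system: LL 47 human lung fibroblasts / Incubation: 72 h compound exposure at 37 °C after overnight plating / Technique: luminescent ATP detection, CellTiter-Glo / Compound dosing: 0.1% DMSO in all compound wells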
# * = called active by the depositor; · = no result shown.
SMILES,HCT116 PTEN-null,H69AR growth 86K,HUVEC inhibit,bCat KO growth,Lung fibro prol
O=C(CCN1C(=O)/C(=C/C=C/c2ccccc2)SC1=S)Nc1nccs1,64,·,·,58,·
Cn1c(=O)n(Cc2ccccc2F)c(=O)c2c1nc1n2CCCN1CCc1ccccc1,91,·,90,106,94
OC(CNCC1CCCO1)Cn1c2ccc(Cl)cc2c2cc(Cl)ccc21 (stereo not drawn),2.1*,1.0*,2.2*,1.5*,2.4*
CSc1nc2ccccc2cc1/C=C(\C#N)c1cccc(Cl)c1,7,·,·,7,·
COc1ccc(C2c3c(oc4ccccc4c3=O)C(=O)N2c2ccccn2)cc1 (stereo not drawn),74,78,99,74,88
CCN(CC)c1ccc(NC(=O)CC2Oc3ccccc3NC2=O)c(C)c1 (stereo not drawn),65,25*,78,71,87
Cc1nc2c(c(=O)n1CC1CCCO1)c1nc3ccccc3nc1n2Cc1ccc2c(c1)OCO2 (stereo not drawn),·,40*,53,·,81
CCOC(=O)N1CCC(NC(=O)c2cc3c(C)nc4ccccc4c3o2)CC1,84,57,80,85,103
CCCCN1C(=O)CN(CCc2ccccc2)C(=O)C1c1ccc(OC)cc1 (stereo not drawn),87,38*,104,92,92
CN(C)S(=O)(=O)c1cc(NC(=O)COC(=O)c2ccc3c(c2)OCO3)ccc1Cl,103,·,·,98,·
O=C(OCCN1C(=O)c2cccc3c(N4CCOCC4)ccc(c23)C1=O)c1ccccc1Cl,5,·,·,5.3*,·
Cc1cc(NC(=O)c2ccc3nc(-c4ccccc4)c(-c4ccccc4)nc3c2)no1,51,16*,49,51,18*
Cc1c(C=O)cnn1CCC(=O)O,·,97,92,·,104
CC1=Nc2ccccc2/C1=C\c1nc(-c2ccc(C(F)(F)F)cc2)oc1O,103,84,76,93,94
CCOc1ccc(-c2cc(NC(=O)Cn3ncc4c3-c3ccccc3OC4)on2)cc1OCC,91,30*,50,82,94
COCCCNC(=S)NC(=O)c1ccc(C)cc1,89,·,·,89,·
CC(=O)Nc1ccccc1O,104,89,95,95,98
COc1ccc(NS(=O)(=O)c2ccc3nc(COc4ccc(Cl)c(C)c4)[nH]c3c2)cc1,60,·,·,76,·
O=C(CSc1ccccc1)Nc1ccc(-c2nc3ccccc3[nH]2)cc1,71,·,·,80,·
Cc1onc(-c2ccccc2)c1C(=O)N/N=C/C(Br)=C/c1ccccc1,2.9*,·,·,3.6*,·
Cc1cc(C)c(C(=O)/C=C/c2cccc3ccccc23)c(=O)[nH]1,2.3*,·,·,1.5*,·
COc1ccc(CCNC(=O)c2ccc(-c3ccc([N+](=O)[O-])cc3)o2)cc1OC,83,·,·,79,·
Cc1nc2ccccn2c(=O)c1CCN1CCC(C(=O)c2ccc(F)cc2)CC1,81,89,88,80,90
C=CCNC(=O)c1c2c(nc3ccccc13)-c1ccccc1CC2,80,·,·,94,·
COc1ccc(-c2cnnc(N/N=C/c3c(C)nn(-c4ccccc4)c3Cl)n2)cc1,2.9*,·,·,4.7*,·
SMILES,HCT116 PTEN-null,H69AR growth 86K,HUVEC inhibit,bCat KO growth,Lung fibro prol
Cc1cccc(Nc2nc(NCc3ccco3)nc(N3CCOCC3)n2)c1,13,53,7.9*,12,84
COCCN(CCOC)S(=O)(=O)c1ccc(C(=O)Nc2nnc(C)o2)cc1,102,·,·,93,·
CCc1ccc2nc3nc(C)cc(C)c3c(N)c2c1,3.2*,·,·,4.0*,·
Cc1ccc(C)c(NCCC#N)c1,93,·,·,96,·
COc1ccc(-c2cc(-c3cc(OC)ccc3O)[nH]n2)cc1,36,28*,53,21,73
CC(C)COC(=O)c1cccc2c1-c1ccccc1/C2=N\O,92,41,43,80,98
Cc1cc(C(=O)COC(=O)c2n[nH]c3ccccc23)c(C)n1C,76,89,89,76,90
C/C(=N\NC(=O)c1cc(-c2cccc([N+](=O)[O-])c2)n[nH]1)c1ccccc1O,2.9*,·,·,9,·
OCCCNc1nc(-c2ccc(Cl)cc2)nnc1-c1ccccc1,87,·,·,91,·
COc1cc(Nc2ccc(C)cc2)c([N+](=O)[O-])nc1[N+](=O)[O-],21,6.2*,42,23,39*
Cc1cc(NS(=O)(=O)c2ccc(Nc3nc(-c4ccc(O)cc4)cs3)cc2)no1,103,·,·,86,·
O=S1(=O)C=C(Sc2nnc(-c3ccccc3)o2)c2ccccc21,0.9*,0.3*,11*,1.2*,·
CC(C)CNC(=O)c1coc(=O)c(Br)c1,68,0.8*,84,74,27*
Cc1ccc2[nH]c3c(N4CCN(Cc5ccccc5)CC4)ncnc3c2c1,25,71,14*,22,77
Cc1cc(-c2n[nH]c(=S)n2/N=C/C(Cl)=C/c2ccccc2)n[nH]1,2.2*,·,·,5.0*,·
CC(C)(C)C(C(Oc1ccc(Cl)cc1)n1cncn1)n1nnnc1C(c1cccc(Cl)c1)N1CCCCC1 (stereo not drawn),15,12*,55,5.7*,96
Cc1ccc2nc(NC(=O)CSc3nc4ccccc4o3)sc2c1,96,97,104,92,104
CCCCN(CC)c1nc(N)c2c(N)nc(OCC)cc2c1C#N,75,34*,80,72,82
CC1=NOC(=O)/C1=C\c1ccc(-c2ccc(Cl)cc2Cl)o1,8,·,·,4.7*,·
O=C(CSc1cccc2cccnc12)N1CCCC1,8,0.0*,64,8,18*
NC(=O)SCC(=O)Nc1ccc(Cl)c(Cl)c1,1.4*,11*,65,1.1*,95
O=C1N/C(=C\c2ccc(O)cc2)C(=O)c2ccccc21,7,·,·,5.8*,·
O=C(Nc1nccs1)c1csc2c1CCCC2,73,54,87,84,96
O=C1NC(c2cccs2)Nc2ccccc21 (stereo not drawn),66,61,100,84,100
CCOc1ccccc1NC(=O)Cn1nnc(C(=O)Nc2ccc(C)cc2)c1N,107,78,76,89,83
SMILES,HCT116 PTEN-null,H69AR growth 86K,HUVEC inhibit,bCat KO growth,Lung fibro prol
O=C(/C=C/c1ccc(Cl)c(Cl)c1)n1cccn1,95,10*,79,80,86
COc1ccccc1C1C(C(C)=O)=C(C)N=c2s/c(=C\c3cc(OC)c(OC)c(OC)c3)c(=O)n21 (stereo not drawn),74,30*,80,81,93
CC(C)(C)c1ccc(-c2n[nH]c(=S)n2/N=C/c2ccncc2)cc1,86,·,·,73,·
CCCC1C2CN(C(C)C)CC=C2C(C#N)=C(N)C1(C#N)C#N (stereo not drawn),100,21*,94,103,97
C=CCOC(=O)C1=C(C)NC(C)=C(C(=O)OCC=C)C1c1cn(-c2ccccc2)nc1-c1ccco1,85,·,·,86,·
COc1ccc(C(=S)Nc2ccc(C)cc2)cc1,105,·,·,83,·

# Compound activity (PubChem BioAssay)
